Results reported in ChEMBL document CHEMBL1155028, “Synthesis and pharmacological investigation of novel 2-aminothiazole-privileged aporphines” (Bioorg Med Chem, 2008).

How the values were obtained:
Assay type in all cases: cell-based
[1] = target: T1, 5-hydroxytryptamine receptor 1A (Rattus norvegicus, UniProt P19327); assay: Displacement of [3H]8-OH-DPAT from rat 5HT1A receptor expressed in CHO cells
T1 sequence (P19327 whole entry): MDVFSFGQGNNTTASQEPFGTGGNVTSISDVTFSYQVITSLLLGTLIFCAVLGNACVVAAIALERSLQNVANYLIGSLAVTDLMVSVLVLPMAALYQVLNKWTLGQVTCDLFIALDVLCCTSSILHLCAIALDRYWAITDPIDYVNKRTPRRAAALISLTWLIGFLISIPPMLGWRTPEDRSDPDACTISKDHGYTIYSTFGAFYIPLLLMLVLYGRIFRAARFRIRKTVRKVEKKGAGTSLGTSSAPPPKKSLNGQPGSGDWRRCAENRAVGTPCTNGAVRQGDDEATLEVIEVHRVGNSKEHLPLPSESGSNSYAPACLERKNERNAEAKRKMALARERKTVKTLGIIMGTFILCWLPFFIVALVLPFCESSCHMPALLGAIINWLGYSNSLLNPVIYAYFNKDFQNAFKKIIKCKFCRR

D(1A) dopamine receptor = D(1A) dopamine receptor (Homo sapiens, UniProt P21728); assay: Displacement of [3H]SCH-23390 from human dopamine D1 receptor expressed in HEK293 cells
Sequence of D(1A) dopamine receptor (P21728 whole entry): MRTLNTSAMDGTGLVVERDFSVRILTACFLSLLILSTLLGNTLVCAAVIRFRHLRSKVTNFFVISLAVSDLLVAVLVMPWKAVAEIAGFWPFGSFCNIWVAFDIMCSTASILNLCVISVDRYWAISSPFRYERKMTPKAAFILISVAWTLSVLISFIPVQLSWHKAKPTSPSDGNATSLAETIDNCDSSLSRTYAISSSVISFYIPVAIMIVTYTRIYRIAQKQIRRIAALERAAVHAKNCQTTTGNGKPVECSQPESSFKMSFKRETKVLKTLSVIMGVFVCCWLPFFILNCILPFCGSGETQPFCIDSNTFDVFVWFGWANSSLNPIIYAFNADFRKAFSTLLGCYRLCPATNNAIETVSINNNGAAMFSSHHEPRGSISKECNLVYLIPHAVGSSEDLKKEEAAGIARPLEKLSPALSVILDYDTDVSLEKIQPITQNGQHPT

[2] = target: T2, 5-hydroxytryptamine receptor 1A (Rattus norvegicus) (UniProt P19327); assay: Displacement of [3H]8-OH-DPAT from rat 5HT1A receptor expressed in CHO cells at 10 uM
T2 sequence (whole entry): T1 sequence (P19327 whole entry)
Method in brief: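 Duplicate incubations ran 50 min at 30 °C in 50 mM Tris, 4 mM MgCl2, pH 7.4. Nonspecific binding was set with 10 µM WAY100635. Bound ligand was separated on GF/B filters, washed with cold Tris/EDTA buffer, and counted by liquid scintillation.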

D(2) dopamine receptor = D(2) dopamine receptor (Homo sapiens, UniProt P14416); assay: Displacement of [3H]spiperone from human dopamine D2 receptor expressed in HEK293 cells
Sequence of D(2) dopamine receptor (P14416 whole entry): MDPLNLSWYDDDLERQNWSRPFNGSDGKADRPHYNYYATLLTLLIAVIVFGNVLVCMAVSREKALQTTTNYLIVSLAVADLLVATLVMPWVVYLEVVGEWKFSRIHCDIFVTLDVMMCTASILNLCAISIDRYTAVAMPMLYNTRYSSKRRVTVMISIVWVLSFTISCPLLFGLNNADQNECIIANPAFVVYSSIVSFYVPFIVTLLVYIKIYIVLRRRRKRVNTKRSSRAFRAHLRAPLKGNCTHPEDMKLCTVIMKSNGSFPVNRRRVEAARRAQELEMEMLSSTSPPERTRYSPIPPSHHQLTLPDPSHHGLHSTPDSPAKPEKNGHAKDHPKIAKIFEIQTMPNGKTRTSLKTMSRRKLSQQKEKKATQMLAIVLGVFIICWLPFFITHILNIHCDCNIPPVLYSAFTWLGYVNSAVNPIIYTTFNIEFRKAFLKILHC

Structure (SMILES)	Ki [1]	Ki (D(1A) dopamine receptor)	Activity [2]	Ki (D(2) dopamine receptor)
CN1CCc2cc(N)cc3c2[C@H]1Cc1cccc(N)c1-3	2300 nM	2920 nM	48.1%	–
CN1CCc2c3c(cc4nc(N)sc24)-c2c(ccc(O)c2O)C[C@H]31	–	2520 nM	–	328 nM
CCCCC(=O)Oc1cccc2c1-c1cc(OC)cc3c1[C@@H](C2)N(C)CC3	151 nM	116 nM	100%	–
NCCc1c[nH]c2ccc(O)cc12	–	–	100%	–
COc1cc2c3c(c1)-c1c(N)cccc1C[C@H]3N(C)CC2	640 nM	78 nM	94%	–
COc1cc2c3c(c1)-c1c(ccc4sc(N)nc14)C[C@H]3N(C)CC2	–	–	48.1%	–
